# PMC4321732 (Structure (London, England : 1993), 2015)
# *1 amine or outer side, *2 acyl side, *3 side chain or, on linkers, in order; H or OH if unused. Where no end group is shown, it is not given here. [ ]: non-standard residue; d: D form. KCme2 = N-dimethylated aminoethylcysteine, CN(C)CCSC[C@H](N[*:1])C(=O)[*:2]; Me2 = dimethyl group on the Lys side-chain amine
# Columns and labels:
# [1] = biological target: T1, 53BP1 TTD (Homo sapiens, UniProt Q12888); experiment: NMR titration; assay type: binding; conditions: 1H,15N HSQC, 298 K; for effect of glycine mutation on CSPs in 15N-labeled TTD: 0.1–0.2 mM TTD, glycine mutants of p53KC370me2 peptide
# [2] = biological target: T1, 53BP1 TTD; experiment: NMR solution structure of TTD-peptide complex; conditions: 298 K, 25 mM sodium phosphate pH 7.5
# In short: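 Complexes of the 53BP1 tandem Tudor domain with dimethylated p53 peptides (residues 363–377 or 376–387) recorded on a 700 MHz cryoprobe in 90% H2O/10% D2O or 100% D2O with 1.5 mM NaN3. Samples were 2 mM 13C/15N-TTD with 6 mM unlabeled peptide, or 2 mM labeled dimethyllysine-analog peptide with 5 mM TTD. Intermolecular NOEs came from filtered 13C-edited NOESY-HSQC.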
# [3] = biological target: T1, 53BP1 TTD; conditions: monomeric TTD; ref Roy et al., 2010; cited from earlier work
# [4] = biological target: CL-TTD (Homo sapiens, UniProt Q12888, C1525A/C1535A); experiment: NMR titration; assay type: binding; conditions: 1H,15N HSQC, 298 K, 0.1–0.2 mM CL-TTD
# [5] = system: GST-tagged 53BP1 TTD; experiment: Peptide microarray; assay type: binding, human; conditions: normalized mean intensities of four arrays
# [6] = biological target: T1, 53BP1 TTD; experiment: Overall preference of 53BP1 TTD from peptide library, fluorescence and NMR; assay type: binding; conditions: overall conclusion from library, fluorescence and NMR results
# T1 sequence (Q12888 1484-1603): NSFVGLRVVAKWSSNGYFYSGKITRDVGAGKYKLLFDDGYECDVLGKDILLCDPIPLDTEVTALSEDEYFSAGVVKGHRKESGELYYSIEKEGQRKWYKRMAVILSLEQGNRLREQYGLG
# Chain of CL-TTD (Q12888 1481-1603 C1525A/C1535A): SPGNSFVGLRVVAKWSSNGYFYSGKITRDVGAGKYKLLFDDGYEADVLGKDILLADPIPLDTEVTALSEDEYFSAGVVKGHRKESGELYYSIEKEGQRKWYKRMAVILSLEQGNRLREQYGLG
substance,measurement,setting,value
p53H365GKC370me2: p53KC370me2 peptide with H365 substituted with glycine (GHMRAGSSHL[KCme2]SKKGQST),effect of glycine mutation on CSPs in 15N-labeled TTD,[1],Alterations in CSPs
p53H368GKC370me2: p53KC370me2 peptide with H368 substituted with glycine (GHMRAHSSGLCSKKGQST; not fully specified (residue 11)),effect of glycine mutation on CSPs in 15N-labeled TTD,[1],Alterations in CSPs
"p53K370me2: p53K370me2 (residues 363–377) peptide, chemically synthesized (RAHSSHLK(Me2)SKKGQST)",site of dimethyllysine indicated by pattern of CSPs,[1],fully consistent with K370me2 occupying the aromatic cage
same,protein-peptide interface area in NMR ensemble,[2],707 ± 43 Å^2
same,Kd,[3],20 µM
"p53K382me2: p53K382me2 (residues 376–387) peptide, chemically synthesized (STSRHKK(Me2)LMFKT)",chemical shift / resonance intensity changes in 15N-labelled CL-TTD,[4],substantial chemical shift changes
same,binding in peptide library screen,[5],recognized primarily
same,protein-peptide interface area in NMR ensemble,[2],678 ± 60 Å^2
same,preference of 53BP1 TTD module,[6],strong preference
same,Kd,[3],0.9 µM
p53KC370me2K372G: p53KC370me2 peptide with K372 substituted with glycine (GHMRAHSSHLCSGKGQST; not fully specified (residue 11)),effect of glycine mutation on CSPs in 15N-labeled TTD,[1],caused the same CSPs as the wild type p53KC382me2 peptide
p53KC370me2K373G: p53KC370me2 peptide with K373 substituted with glycine (GHMRAHSSHLCSKGGQST; not fully specified (residue 11)),effect of glycine mutation on CSPs in 15N-labeled TTD,[1],caused the same CSPs as the wild type p53KC382me2 peptide
p53L369GKC370me2: p53KC370me2 peptide with L369 substituted with glycine (GHMRAHSSHGCSKKGQST; not fully specified (residue 11)),effect of glycine mutation on CSPs in 15N-labeled TTD,[1],Alterations in CSPs
